An excerpt weighted towards active compounds, which were near 2.2% of everything screened.
PvdQ inh: blocks Pseudomonas aeruginosa PvdQ acylase activity; purified PvdQ acylase, fluorescence plate reader; inhibition, % at 10 µM; actives 0.063% (n = 340,000); AID 488965; in the data active = inhibition above about 30%, passing the limit was not always enough; inconclusive = no clear call, values can overlap the other calls;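 note: 0% = vehicle neutral wells and 100% = reference inhibitor wells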
Ecoli rRNA inh: selective bacterial rRNA inhibition in E. coli. GFP signal change (wild-type ribosome), % (no concentration beside the values). E. coli WT GFP vs humanized-ribosome RFP mutants, fluorescence, 24 h; hits give low values; DMSO median 0, no signal -100. AID 720706. actives 1.6% (n = 350,000);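 active = significant combined selectivity score with lowered wild-type GFP, culture density cut under 30%, mutant RFP and density less affected; inactive = any of these conditions unmet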
PDI turbidity: inhibitors of human protein disulfide isomerase | P07237 | PDI insulin aggregation turbidity, A650, 90 min | inhibition, % at 10 µM | actives 0.052% (n = 350,000) | AID 588391;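 active = mean inhibition across replicates of 30% or more, whatever share of single replicates reach that level; inconclusive = mean inhibition below 30% while every single replicate reaches 30%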
HIV Env fusion: blocks HIV Env-driven cell-cell fusion; actives 1.1% (n = 360,000); AID 651610; HeLa-JRFL Env/CEM21 cell fusion, luciferase; inhibition, % at 12.3 µM;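 active = mean replicate inhibition score of at least 50 and every replicate individually at or above 50; inconclusive = only one of the two criteria met; inactive = mean below 50 and not all replicates reaching 50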;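 note: 0% = plate neutral controls and 100% = maraviroc near 300 nM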
FN deposition inh: fibronectin deposition inhibition | AH1F fibroblasts, Alexa488-fibronectin deposition fluorescence, overnight | inhibition, % at 12.6 µM | actives 0.086% (n = 350,000);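 active = mean inhibition across replicates of 30% or more, regardless of how many single replicates reach that level; inconclusive = mean under 30% yet at least half of replicates reach 30%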;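 note: positive control wells lacked labelled fibronectin entirely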
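Material: AH1F fibroblast monolayer depositing Alexa488-labelled fibronectin into matrix | Input: 10000 AH1F cells/well | Medium: DMEM plus 2% serum, read in PBS | Reagent: Alexa488-fibronectin, 24 nM final in well | Compound dosing: One dose per compound, pinned | Schedule: 1 h adhesion, overnight exposure | Measured by: Fluorescence at 485 nm excitation, 525 nm emission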
ERp5 inh: blocks human ERp5 reductase activity on insulin; Q15084; ERp5 insulin aggregation, absorbance 650 nm, 90 min; inhibition, % at 9.99 µM; actives 0.05% (n = 350,000);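 active = mean replicate inhibition above about 25%, with every replicate also reaching it, limit read from the data, passing the limit was not always enough; inconclusive = only one of those two criteria met; inactive = neither criterion met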
Target sequence (Q15084 whole entry, looked up): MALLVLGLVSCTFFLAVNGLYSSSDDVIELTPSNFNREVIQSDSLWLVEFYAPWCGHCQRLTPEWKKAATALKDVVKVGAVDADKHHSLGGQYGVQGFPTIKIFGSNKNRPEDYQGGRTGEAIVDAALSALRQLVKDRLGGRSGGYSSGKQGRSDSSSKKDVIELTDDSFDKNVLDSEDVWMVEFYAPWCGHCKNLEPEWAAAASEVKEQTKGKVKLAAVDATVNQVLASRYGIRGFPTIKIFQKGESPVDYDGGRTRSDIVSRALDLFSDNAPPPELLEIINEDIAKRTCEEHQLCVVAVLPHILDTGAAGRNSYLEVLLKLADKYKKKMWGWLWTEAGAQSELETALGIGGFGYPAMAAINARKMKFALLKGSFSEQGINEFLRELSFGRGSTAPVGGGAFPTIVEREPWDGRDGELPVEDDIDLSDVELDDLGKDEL
Numbers without * were called inactive; ? = inconclusive; / = not tested or not shown; [ ] = another dose, or the depositor's remark.

SMILES	PvdQ inh	Ecoli rRNA inh	PDI turbidity	HIV Env fusion	FN deposition inh	ERp5 inh
CC(Oc1ccc2ccc(=O)oc2c1)C(=O)NCCN1CCOCC1 (stereo unspecified)	8	15	-10	65*	-5	3
CCC1(C)Cc2ccccc2-c2nc(SCC(N)=O)[nH]c(=O)c21 (stereo unspecified)	-1	-11	1	3	9	-2
C[C@H](C(=O)N(C)C[C@H]1OCc2ccccc2-c2ccccc2C(=O)N([C@@H](C)CO)C[C@H]1C)c1ccccc1	/	1	/	21[16.7 µM]	-3	-10
COc1cc2ccccc2cc1C(=O)NC1CCC(C)CC1 (stereo unspecified)	-6	0	-19	/	-8	5
CCC(=O)c1ccc(OCC(=O)Nc2nc(-c3cccnc3)cs2)cc1	0	-1	1	13	-6	-1
CC[C@@]12C(=O)N(c3ccc(OC)cc3)C(=O)N1[C@H](c1ccc(Cl)cc1)[C@@H]1C(=O)N(C3CCCCC3)C(=O)[C@@H]12	-10	3	6	87*	-11	-7
COc1ccc(-c2cc(C(=O)NCc3ccc(C(F)(F)F)cc3)[nH]n2)c(C)c1	/	-20*	4	9	4	-1
CC(C)=CCN1CCN(Cc2cnc(C)s2)CC1CCO (stereo unspecified)	10	10	-3	2	27	-2
COCc1cn(CC[C@@H]2CC[C@H](NC(=O)Nc3ccc(OC)cc3)[C@@H](CO)O2)nn1	/	3	/	-13[16.7 µM]	/	-4
O=C(C[C@@H]1CC[C@H]2[C@@H](COC[C@H](O)CN2Cc2cccc(C(F)(F)F)c2)O1)NCc1ccc(Cl)cc1	/	-49	/	68*[16.7 µM]	6	-8
CC1(C(=O)NCc2ccccc2)CCC(=O)N1CCc1c[nH]c2ccccc12 (stereo unspecified)	/	4	/	13	9	1
CCOc1ccc(/C=C2\SC(=S)N(NS(=O)(=O)c3ccc(C)cc3)C2=O)cc1OC	-11	-24*	-1	-4	-7	-2
CC(C)NC(=O)Nc1ccc2c(c1)CC(=O)N(C)C[C@@H](C)[C@H](CN(C)C(=O)OC(C)(C)C)O2	/	0	/	/	-8	/
CCC(=O)N1C[C@@H](C)[C@@H](OC)CN(C)C(=O)c2cc(NC(=O)CC(F)(F)F)ccc2OC[C@@H]1C	/	1	/	/	3	-1
O=C(Oc1ccc(/C=N/O)cc1)c1ccccc1Cl	7	-29*	-8	-52	9	-6
CC(C)C1CC(CCNCc2ccc3c(c2)OCO3)(c2ccccc2)CCO1 (stereo unspecified)	3	-24*	4	-9	0	10
COc1cccc(/C=N/NC(=O)N/N=C/c2cccc(OC)c2O)c1O	-8	-31*	-1	48	10	6
Cc1ccc(S(=O)(=O)N(C)C[C@@H]2Oc3ccc(NC(=O)CCCCCC(=O)Nc4ccccc4N)cc3CC(=O)N([C@H](C)CO)C[C@@H]2C)cc1	/	-3	/	72*[16.7 µM]	/	-1
COC(=O)C[C@@H]1CC[C@H]2[C@H](COc3ccc(NS(=O)(=O)c4ccccc4F)cc3C(=O)N2C)O1	/	-2	/	-9[16.7 µM]	/	/
COc1ccc(NC(=O)COC(=O)[C@@H]2CCCN2C(=O)c2cccs2)cc1	-16	/	-4	11	-9	/
Cc1ccc(NC(=O)CCc2c(C)nn(-c3ccc(N4CCCCC4)nn3)c2C)cc1	-17	-25*	3	-17	-7	7
CNC(=O)C[C@H]1CC[C@H]2[C@@H](COc3ccc(NC(=O)Nc4cccc(F)c4)cc3C(=O)N2C)O1	/	1	/	-27[16.7 µM]	-10	/
CC(C)CC#Cc1ccc([C@H]2[C@@H](CO)N3CCCCN(S(=O)(=O)c4ccc(F)cc4)C[C@@H]23)cc1	/	1	/	/	/	-1
C[C@H](CO)N1C[C@H](C)[C@@H](CN(C)S(=O)(=O)c2cccs2)Oc2c(NC(=O)Cn3cnnn3)cccc2C1=O	/	-5	/	/	/	/
O=C(NN=c1c(=O)c2ccccc2c1=O)c1ccccc1	-7	9	1	/	/	33*
Cc1cc(OC(C(=O)O)c2ccccc2)c2c(C)c(Cc3ccccc3)c(=O)oc2c1 (stereo unspecified)	5	-24*	8	1	-3	4
C=CCn1c(O)c(N=NC(=S)Nc2cccc(OC)c2)c2ccccc21	-5	/	3	/	/	/
CC(=O)Nc1ccc(S(=O)(=O)NCc2cccnc2)cc1	-17	/	-4	-40	4	/
Clc1ccc(-n2nnnc2-c2cnc3ccccc3c2-c2ccccc2)cc1	1	-21*	-2	13	3	/
